Measured values taken from the RNAGym collection of RNA variant scans (doi:10.1126/science.aae0568).
Fewer inactive variants are shown than the library holds.

B1: tRNA (parent)
chain: GUUCCGUUGGCGUAAUGGUAACGCGUCUCCCUCCUAAGGAGAAGACUGCGGGUUCGAGUCCCGUACGGAACG

Variants of: B1
Experiment: yeast fitness relative to wild type (ratio to wild type); higher = fitter; tRNA-Arg(CCU), competitive growth, 37 C, YPD
Procedure, shortened: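 For this measurement, the tRNA-Arg(CCU) gene was varied by chemical synthesis at a 3% per-site mutation rate across 69 sites, and each variant was placed at the native genomic locus in Saccharomyces cerevisiae. The pooled strains went through a 24-hour competition in YPD at 37°C in six parallel replicates, with amplicons from start and end populations read by 100-nucleotide paired-end sequencing. Darwinian fitness relative to wild type followed from the change in each genotype's frequency. Genotypes needed ≥ 100 starting reads, and estimates < 0.5 were set to 0.5.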

Variant | yeast fitness
GUUCCGUUGGCGUAAUGGUAACGCGUCUCCCUCCUAAGGAGAAGACUGCGGGUUCGAGUGCUGUACGGAACG [C60G C62U] | 0.743
GUUCCGUUGGCGUAAUGGUAACGCGUCUCCCUCCUAAGGAGAAGACUGCGGGUUCGAGUGCCGUAGGGAACG [C60G C66G] | 0.576
GUUCCGUUGGCGUAAUGGUAACGCGUCUCCCUCCUAAGGAGAAGACUGCGGGUUCGAGUGCCGUAGGGUACG [C60G C66G A69U] | ≤ 0.5
GUUCCGUUGGCGUAAUGGUAACGCGUCUCCCUCCUAAGGAGAAGACUGCGGGUUCGAGUGCCGUAGGAAACG [C60G C66G G68A] | ≤ 0.5
GUUCCGUUGGCGUAAUGGUAACGCGUCUCCCUCCUAAGGAGAAGACUGCGGGUUCGAGUGCCAUUUGGAACG [C60G G63A A65U C66U] | ≤ 0.5
GUUCCGUUGGCGUAAUGGUAACGCGUCUCCCUCCUAAGGAGAAGACUGCGGGUUCGAGUGCCCUACGGAACG [C60G G63C] | ≤ 0.5
GUUCCGUUGGCGUAAUGGUAACGCGUCUCCCUCCUAAGGAGAAGACUGCGGGUUCGAGUGCCGUACCGAACG [C60G G67C] | 0.574
GUUCCGUUGGCGUAAUGGUAACGCGUCUCCCUCCUAAGGAGAAGACUGCGGGUUCGAGUGCCGCACGGAACG [C60G U64C] | 0.568
GUUCCGUUGGCGUAAUGGUAACGCGUCUCCCUCCUAAGGAGAAGACUGCGGGUUCGAGUUCCGUACGGAACG [C60U] | 0.779
GUUCCGUUGGCGUAAUGGUAACGCGUCUCCCUCCUAAGGAGAAGACUGCGGGUUCGAGUUCCGUCCGGAACG [C60U A65C] | 0.764
GUUCCGUUGGCGUAAUGGUAACGCGUCUCCCUCCUAAGGAGAAGACUGCGGGUUCGAGUUCCGUGCGGAACG [C60U A65G] | 0.86
GUUCCGUUGGCGUAAUGGUAACGCGUCUCCCUCCUAAGGAGAAGACUGCGGGUUCGAGUUCCGUUCGGAACG [C60U A65U] | 0.816
GUUCCGUUGGCGUAAUGGUAACGCGUCUCCCUCCUAAGGAGAAGACUGCGGGUUCGAGUUCCGUACGGUACG [C60U A69U] | 0.771
GUUCCGUUGGCGUAAUGGUAACGCGUCUCCCUCCUAAGGAGAAGACUGCGGGUUCGAGUUCCGUACGGACCG [C60U A70C] | 0.732
GUUCCGUUGGCGUAAUGGUAACGCGUCUCCCUCCUAAGGAGAAGACUGCGGGUUCGAGUUCCGUACGGAUCG [C60U A70U] | 0.655
GUUCCGUUGGCGUAAUGGUAACGCGUCUCCCUCCUAAGGAGAAGACUGCGGGUUCGAGUUACGUACGGAACG [C60U C61A] | 0.659
GUUCCGUUGGCGUAAUGGUAACGCGUCUCCCUCCUAAGGAGAAGACUGCGGGUUCGAGUUUCGUACGGAACG [C60U C61U] | 0.717
GUUCCGUUGGCGUAAUGGUAACGCGUCUCCCUCCUAAGGAGAAGACUGCGGGUUCGAGUUUCGGACGGAACG [C60U C61U U64G] | 0.677
GUUCCGUUGGCGUAAUGGUAACGCGUCUCCCUCCUAAGGAGAAGACUGCGGGUUCGAGUUCUGUACGGAACG [C60U C62U] | 0.659
GUUCCGUUGGCGUAAUGGUAACGCGUCUCCCUCCUAAGGAGAAGACUGCGGGUUCGAGUUCUGUACGGACCG [C60U C62U A70C] | 0.539
GUUCCGUUGGCGUAAUGGUAACGCGUCUCCCUCCUAAGGAGAAGACUGCGGGUUCGAGUUCCGUAAGGAACG [C60U C66A] | 0.619
GUUCCGUUGGCGUAAUGGUAACGCGUCUCCCUCCUAAGGAGAAGACUGCGGGUUCGAGUUCCGUAGGGAACG [C60U C66G] | 0.687
GUUCCGUUGGCGUAAUGGUAACGCGUCUCCCUCCUAAGGAGAAGACUGCGGGUUCGAGUUCCCUACGGAACG [C60U G63C] | 0.572
GUUCCGUUGGCGUAAUGGUAACGCGUCUCCCUCCUAAGGAGAAGACUGCGGGUUCGAGUUCCGUACCGAACG [C60U G67C] | 0.828
GUUCCGUUGGCGUAAUGGUAACGCGUCUCCCUCCUAAGGAGAAGACUGCGGGUUCGAGUUCCGUACUGAACG [C60U G67U] | 0.678

Variant | yeast fitness
GUUCCGUUGGCGUAAUGGUAACGCGUCUCCCUCCUAAGGAGAAGACUGCGGGUUCGAGUUCCGUACGCAACG [C60U G68C] | 0.752
GUUCCGUUGGCGUAAUGGUAACGCGUCUCCCUCCUAAGGAGAAGACUGCGGGUUCGAGUUCCGAACGGAACG [C60U U64A] | 0.656
GUUCCGUUGGCGUAAUGGUAACGCGUCUCCCUCCUAAGGAGAAGACUGCGGGUUCGAGUCACGUACGGAACG [C61A] | 0.707
GUUCCGUUGGCGUAAUGGUAACGCGUCUCCCUCCUAAGGAGAAGACUGCGGGUUCGAGUCACGUGCGGAACG [C61A A65G] | 0.595
GUUCCGUUGGCGUAAUGGUAACGCGUCUCCCUCCUAAGGAGAAGACUGCGGGUUCGAGUCACGUGCGAAACG [C61A A65G G68A] | ≤ 0.5
GUUCCGUUGGCGUAAUGGUAACGCGUCUCCCUCCUAAGGAGAAGACUGCGGGUUCGAGUCACGUACGGCACG [C61A A69C] | 0.631
GUUCCGUUGGCGUAAUGGUAACGCGUCUCCCUCCUAAGGAGAAGACUGCGGGUUCGAGUCACGUACGGUACG [C61A A69U] | 0.816
GUUCCGUUGGCGUAAUGGUAACGCGUCUCCCUCCUAAGGAGAAGACUGCGGGUUCGAGUCACGUACGGAUCG [C61A A70U] | 0.673
GUUCCGUUGGCGUAAUGGUAACGCGUCUCCCUCCUAAGGAGAAGACUGCGGGUUCGAGUCAGGUACGGAACG [C61A C62G] | 0.619
GUUCCGUUGGCGUAAUGGUAACGCGUCUCCCUCCUAAGGAGAAGACUGCGGGUUCGAGUCACGUAAGGAACG [C61A C66A] | 0.627
GUUCCGUUGGCGUAAUGGUAACGCGUCUCCCUCCUAAGGAGAAGACUGCGGGUUCGAGUCACGUAUGGAACG [C61A C66U] | 0.691
GUUCCGUUGGCGUAAUGGUAACGCGUCUCCCUCCUAAGGAGAAGACUGCGGGUUCGAGUCACGUAUGGCACG [C61A C66U A69C] | 0.601
GUUCCGUUGGCGUAAUGGUAACGCGUCUCCCUCCUAAGGAGAAGACUGCGGGUUCGAGUCACGUACAGCACG [C61A G67A A69C] | 0.524
GUUCCGUUGGCGUAAUGGUAACGCGUCUCCCUCCUAAGGAGAAGACUGCGGGUUCGAGUCACGUACGCAACG [C61A G68C] | 0.607
GUUCCGUUGGCGUAAUGGUAACGCGUCUCCCUCCUAAGGAGAAGACUGCGGGUUCGAGUCACGUACGUAACG [C61A G68U] | 0.534
GUUCCGUUGGCGUAAUGGUAACGCGUCUCCCUCCUAAGGAGAAGACUGCGGGUUCGAGUCACGAACGGUACG [C61A U64A A69U] | 0.558
GUUCCGUUGGCGUAAUGGUAACGCGUCUCCCUCCUAAGGAGAAGACUGCGGGUUCGAGUCACGCACGGAACG [C61A U64C] | 0.801
GUUCCGUUGGCGUAAUGGUAACGCGUCUCCCUCCUAAGGAGAAGACUGCGGGUUCGAGUCGCGUACGGAACG [C61G] | 0.688
GUUCCGUUGGCGUAAUGGUAACGCGUCUCCCUCCUAAGGAGAAGACUGCGGGUUCGAGUCGCGUUCGGAACG [C61G A65U] | 0.651
GUUCCGUUGGCGUAAUGGUAACGCGUCUCCCUCCUAAGGAGAAGACUGCGGGUUCGAGUCGCGUACGGCACG [C61G A69C] | 0.748
GUUCCGUUGGCGUAAUGGUAACGCGUCUCCCUCCUAAGGAGAAGACUGCGGGUUCGAGUCGCGUACGGGACG [C61G A69G] | 0.567
GUUCCGUUGGCGUAAUGGUAACGCGUCUCCCUCCUAAGGAGAAGACUGCGGGUUCGAGUCGCGUACGGACCG [C61G A70C] | 0.763
GUUCCGUUGGCGUAAUGGUAACGCGUCUCCCUCCUAAGGAGAAGACUGCGGGUUCGAGUCGCGUACAGAACG [C61G G67A] | 0.592
GUUCCGUUGGCGUAAUGGUAACGCGUCUCCCUCCUAAGGAGAAGACUGCGGGUUCGAGUCGCGUACCGAACG [C61G G67C] | 0.61
GUUCCGUUGGCGUAAUGGUAACGCGUCUCCCUCCUAAGGAGAAGACUGCGGGUUCGAGUCGCGUACCAAACG [C61G G67C G68A] | 0.611

Variant | yeast fitness
GUUCCGUUGGCGUAAUGGUAACGCGUCUCCCUCCUAAGGAGAAGACUGCGGGUUCGAGUCGCGUACGAAACG [C61G G68A] | 0.677
GUUCCGUUGGCGUAAUGGUAACGCGUCUCCCUCCUAAGGAGAAGACUGCGGGUUCGAGUCGCGUACGUAACG [C61G G68U] | 0.558
GUUCCGUUGGCGUAAUGGUAACGCGUCUCCCUCCUAAGGAGAAGACUGCGGGUUCGAGUCGCGCACGGAACG [C61G U64C] | 0.579
GUUCCGUUGGCGUAAUGGUAACGCGUCUCCCUCCUAAGGAGAAGACUGCGGGUUCGAGUCGCGGACGGAACG [C61G U64G] | 0.651
GUUCCGUUGGCGUAAUGGUAACGCGUCUCCCUCCUAAGGAGAAGACUGCGGGUUCGAGUCUCGUACGGAACG [C61U] | 1.01
GUUCCGUUGGCGUAAUGGUAACGCGUCUCCCUCCUAAGGAGAAGACUGCGGGUUCGAGUCUCGUCCGGAACG [C61U A65C] | 0.864
GUUCCGUUGGCGUAAUGGUAACGCGUCUCCCUCCUAAGGAGAAGACUGCGGGUUCGAGUCUCGUCCAAAACG [C61U A65C G67A G68A] | ≤ 0.5
GUUCCGUUGGCGUAAUGGUAACGCGUCUCCCUCCUAAGGAGAAGACUGCGGGUUCGAGUCUCGUUUGGAACG [C61U A65U C66U] | ≤ 0.5
GUUCCGUUGGCGUAAUGGUAACGCGUCUCCCUCCUAAGGAGAAGACUGCGGGUUCGAGUCUCGUACGGGACG [C61U A69G] | 0.878
GUUCCGUUGGCGUAAUGGUAACGCGUCUCCCUCCUAAGGAGAAGACUGCGGGUUCGAGUCUCGUACGGACCG [C61U A70C] | 0.939
GUUCCGUUGGCGUAAUGGUAACGCGUCUCCCUCCUAAGGAGAAGACUGCGGGUUCGAGUCUCGUACGGAGCG [C61U A70G] | 0.979
GUUCCGUUGGCGUAAUGGUAACGCGUCUCCCUCCUAAGGAGAAGACUGCGGGUUCGAGUCUGGUACGGAACG [C61U C62G] | 0.718
GUUCCGUUGGCGUAAUGGUAACGCGUCUCCCUCCUAAGGAGAAGACUGCGGGUUCGAGUCUUGUACGGAACG [C61U C62U] | 0.748
GUUCCGUUGGCGUAAUGGUAACGCGUCUCCCUCCUAAGGAGAAGACUGCGGGUUCGAGUCUCGUAAGGAACG [C61U C66A] | 0.644
GUUCCGUUGGCGUAAUGGUAACGCGUCUCCCUCCUAAGGAGAAGACUGCGGGUUCGAGUCUCAUACGGAACG [C61U G63A] | 0.874
GUUCCGUUGGCGUAAUGGUAACGCGUCUCCCUCCUAAGGAGAAGACUGCGGGUUCGAGUCUCUUACGAAACG [C61U G63U G68A] | 0.529
GUUCCGUUGGCGUAAUGGUAACGCGUCUCCCUCCUAAGGAGAAGACUGCGGGUUCGAGUCUCGUACCGAACG [C61U G67C] | 0.892
GUUCCGUUGGCGUAAUGGUAACGCGUCUCCCUCCUAAGGAGAAGACUGCGGGUUCGAGUCUCGAACGGGACG [C61U U64A A69G] | 0.597
GUUCCGUUGGCGUAAUGGUAACGCGUCUCCCUCCUAAGGAGAAGACUGCGGGUUCGAGUCUCGGACGGAACG [C61U U64G] | 0.674
GUUCCGUUGGCGUAAUGGUAACGCGUCUCCCUCCUAAGGAGAAGACUGCGGGUUCGAGUCCAGUACGGAACG [C62A] | 0.72
GUUCCGUUGGCGUAAUGGUAACGCGUCUCCCUCCUAAGGAGAAGACUGCGGGUUCGAGUCCAGUUUGGAACG [C62A A65U C66U] | ≤ 0.5
GUUCCGUUGGCGUAAUGGUAACGCGUCUCCCUCCUAAGGAGAAGACUGCGGGUUCGAGUCCAGUACGGCACG [C62A A69C] | 0.78
GUUCCGUUGGCGUAAUGGUAACGCGUCUCCCUCCUAAGGAGAAGACUGCGGGUUCGAGUCCAGUACGGUACG [C62A A69U] | 0.652
GUUCCGUUGGCGUAAUGGUAACGCGUCUCCCUCCUAAGGAGAAGACUGCGGGUUCGAGUCCAGUACGGAUCG [C62A A70U] | 0.858
GUUCCGUUGGCGUAAUGGUAACGCGUCUCCCUCCUAAGGAGAAGACUGCGGGUUCGAGUCCAGUAAGGAACG [C62A C66A] | 0.51
